# How the values were obtained:
# Mus musculus [1] = test: Effect on the mean heart weight of mice on day 1 (pre) of swiss CD-1 mice (charles river), in groups of six dosed orally once per day for 4 days with 50 mg/kg of compound; expressed as mg/10 g body weight; type: functional; settings: route oral
# Mus musculus [2] = organism: Mus musculus; test: Percent plasma glucose concentration of drug treated mice (ob/ob) relative to vehicle control animals; type: functional
# Procedure, shortened: (§1)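 Female ob/ob mice, 10 weeks old, fed ad libitum, in groups of 7–11. Dosed po once daily for 4 days in 0.5% methyl cellulose vehicle. Decapitated the next morning; 0.1 mL blood into saline with Trasylol and EDTA; plasma glucose by autoanalyzer. Reciprocal-transformed (y = 160/x) harmonic mean given as % of vehicle. Bonferroni-adjusted comparisons.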
# Mus musculus [3] = test: Effect on the mean body weight of mice on day 5 (post) of swiss CD-1 mice (charles river), in groups of six dosed orally once per day for 4 days with 50 mg/kg of compound; type: functional; settings: route oral
# Procedure, shortened: (§2)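 Swiss CD-1 mice (20–25 g) in groups of six; vehicle controls in three cages of three. Compound 50 mg/kg or vehicle (2% Tween 80/saline) given by gavage each afternoon for 4 consecutive days. Body weight taken before dosing (day 1) and on the morning of day 5. Mice were then killed under halothane and heart and liver weighed, per 10 g body weight. Bonferroni t test.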
# Mus musculus [4] = test: Effect on the mean liver weight of mice on day 1 (pre) of swiss CD-1 mice (charles river), in groups of six dosed orally once per day for 4 days with 50 mg/kg of compound; expressed as mg/10 g body weight; type: functional; settings: route oral
# Mus musculus [5] = test: Effect on the mean body weight of mice on day 1 (pre) of swiss CD-1 mice (charles river), in groups of six dosed orally once per day for 4 days with 50 mg/kg of compound; type: functional; settings: route oral; procedure, shortened: as §2
# Mus musculus [6] = test: Percent plasma glucose concentration of drug treated mice (ob/ob) relative to vehicle control animals following 75 mg/kg administration.; type: functional; procedure, shortened: as §1
# Mus musculus [7] = test: Effect on the mean body weight of mice on day 1 (pre) of swiss CD-1 mice (charles river), in groups of six dosed orally once per day for 4 days with 50 mg/kg of compound; […]; type: functional; settings: route oral
# Mus musculus [8] = test: Percent plasma glucose concentration of drug treated mice (ob/ob) relative to vehicle control animals was determined at the dose of 75 mg/kg
SMILES,Activity (Mus musculus [2]),Activity (Mus musculus [6]),further results
O=C(Nc1ccc(Cc2nn[nH]n2)cc1)C(F)(F)C(F)(F)C(F)(F)C(F)(F)C(F)(F)C(F)(F)C(F)(F)F,66%,–,Heart weight (Mus musculus [1]): 39 mg 10g-1; Body weight (Mus musculus [3]): 31.4 g; Liver weight (Mus musculus [4]): 1.25 g 10g-1; Body weight (Mus musculus [5]): 30.5 g
O=C(Nc1ccc(CCCCc2nn[nH]n2)cc1)C(F)(F)C(F)(F)C(F)(F)C(F)(F)C(F)(F)C(F)(F)C(F)(F)F,73%,–,–
O=C(Nc1ccccc1)C(F)(F)C(F)(F)C(F)(F)C(F)(F)C(F)(F)C(F)(F)C(F)(F)F,74%,–,–
O=C(O)C(F)(F)C(F)(F)C(F)(F)C(F)(F)C(F)(F)C(F)(F)F,–,107%,–
CCCCCCCCCCCCCCCCCC(=O)Nc1ccc(Cc2nn[nH]n2)cc1,108%,–,–
O=C(Nc1ccc(Cc2nn[nH]n2)cc1)c1ccc(C(F)(F)F)cc1,–,130%,–
O=C(O)C(F)(F)C(F)(F)C(F)(F)C(F)(F)F,–,133%,–
O=C(Nc1ccc(Cc2nnn[nH]2)cc1)C(F)(F)C(F)(F)C(F)(F)C(F)(F)C(F)(F)C(F)(F)C(F)(F)C(F)(F)C(F)(F)C(F)F,62%,–,–
CCCCNC(=O)C(F)(F)C(F)(F)C(F)(F)C(F)(F)C(F)(F)C(F)(F)C(F)(F)F,–,70%,–
COc1ccc2c(c1)CCCN2C(=O)C(F)(F)C(F)(F)C(F)(F)C(F)(F)C(F)(F)C(F)(F)C(F)(F)F,132%,–,–
O=C(Nc1cccnc1)C(F)(F)C(F)(F)C(F)(F)C(F)(F)C(F)(F)C(F)(F)C(F)(F)F,74%,–,–
O=C(N1CCCc2ccccc21)C(F)(F)C(F)(F)C(F)(F)C(F)(F)C(F)(F)C(F)(F)C(F)(F)F,115%,–,–
O=C(NCCCCCc1nnn[nH]1)C(F)(F)C(F)(F)C(F)(F)F,91%,–,–
Cl.Nc1ccc(Cc2nn[nH]n2)cc1,–,93%,Heart weight (Mus musculus [1]): 43 mg 10g-1; Body weight (Mus musculus [7]): 29.8 g; Body weight (Mus musculus [3]): 30.1 g; Liver weight (Mus musculus [4]): 0.591 g 10g-1
CCCCCCCC(=O)NNC(=O)C(F)(F)C(F)(F)C(F)(F)C(F)(F)C(F)(F)C(F)(F)C(F)(F)F,–,74%,Heart weight (Mus musculus [1]): 37 mg 10g-1; Body weight (Mus musculus [3]): 30.6 g; Liver weight (Mus musculus [4]): 1.44 g 10g-1; Body weight (Mus musculus [5]): 30.6 g
O=C(Nc1ccccn1)C(F)(F)C(F)(F)C(F)(F)C(F)(F)C(F)(F)C(F)(F)C(F)(F)F,56%,–,–
NCC(F)(F)C(F)(F)C(F)(F)C(F)(F)C(F)(F)C(F)(F)C(F)(F)F,84%,–,–
O=C(NCCCCCc1nn[nH]n1)C(F)(F)C(F)(F)C(F)(F)C(F)(F)C(F)(F)C(F)(F)C(F)(F)F,54%,–,–
OC(c1ccccc1)C(F)(F)C(F)(F)C(F)(F)C(F)(F)C(F)(F)C(F)(F)C(F)(F)C(F)(F)F (centres undefined),–,64%,–
O=C(NCC(F)(F)C(F)(F)C(F)(F)F)c1ccc(Cc2nn[nH]n2)cc1,90%,–,–
FC(F)(F)C(F)(F)C(F)(F)C(F)(F)C(F)(F)C(F)(F)C(F)(F)CNc1ccc(Cc2nn[nH]n2)cc1,–,57%,Heart weight (Mus musculus [1]): 39 mg 10g-1; Body weight (Mus musculus [3]): 31.2 g; Liver weight (Mus musculus [4]): 0.856 g 10g-1; Body weight (Mus musculus [5]): 30.3 g
O=C(Nc1ccc(CCc2nn[nH]n2)cc1)C(F)(F)C(F)(F)C(F)(F)F,76%,–,–
O=C(Nc1cccc(Cc2nn[nH]n2)c1)C(F)(F)C(F)(F)C(F)(F)C(F)(F)C(F)(F)C(F)(F)C(F)(F)F,60%,–,–
CCCCN(Cc1ccccc1)C(=O)C(F)(F)C(F)(F)C(F)(F)C(F)(F)C(F)(F)C(F)(F)C(F)(F)F,–,61%,Heart weight (Mus musculus [1]): 40 mg 10g-1; Body weight (Mus musculus [3]): 31.1 g; Liver weight (Mus musculus [4]): 1.18 g 10g-1; Body weight (Mus musculus [5]): 30.8 g
CCCC(=O)Nc1ccc(Cc2nn[nH]n2)cc1,–,108%,–
N#CCc1ccc(NC(=O)C(F)(F)C(F)(F)C(F)(F)C(F)(F)C(F)(F)C(F)(F)C(F)(F)F)cc1,–,69%,–
Cc1ccc(NC(=O)C(F)(F)C(F)(F)C(F)(F)C(F)(F)C(F)(F)C(F)(F)C(F)(F)F)cc1,–,58%,–

SMILES,Activity (Mus musculus [2]),Activity (Mus musculus [6]),further results
O=C(CCC(F)(F)F)Nc1ccc(Cc2nn[nH]n2)cc1,–,104%,–
FC(F)C(F)(F)C(F)(F)C(F)(F)C(F)(F)C(F)(F)C(F)(F)F,–,90%,–
O=C(Nc1ccc(Cc2nn[nH]n2)cc1)C(F)(F)C(F)(F)C(F)(F)F,96%,–,–
O=C(Nc1ccc(Cc2nn[n-]n2)cc1)C(F)(F)C(F)(F)C(F)(F)F.[Na+],–,–,Activity (Mus musculus [8]): 67%
O=C(NCCCCCc1nn[n-]n1)C(F)(F)C(F)(F)C(F)(F)C(F)(F)C(F)(F)C(F)(F)C(F)(F)C(F)(F)F.[Na+],62%,–,–
O=C(NCCCCCc1nn[n-]n1)C(F)(F)C(F)(F)C(F)(F)C(F)(F)C(F)(F)C(F)(F)C(F)(F)F.[Na+],48%,–,–
CN(C(=O)C(F)(F)C(F)(F)C(F)(F)C(F)(F)C(F)(F)C(F)(F)C(F)(F)F)c1ccc(Cc2nnn(C)n2)cc1,70%,–,–
CN(C(=O)C(F)(F)C(F)(F)C(F)(F)C(F)(F)C(F)(F)C(F)(F)C(F)(F)F)c1ccc(Cc2nnnn2C)cc1,67%,–,Heart weight (Mus musculus [1]): 41 mg 10g-1; Body weight (Mus musculus [3]): 31.1 g; Liver weight (Mus musculus [4]): 0.942 g 10g-1; Body weight (Mus musculus [5]): 29.9 g
O=C(Nc1ccc(Cc2nnn(Cc3ccccc3)n2)cc1)C(F)(F)C(F)(F)C(F)(F)C(F)(F)C(F)(F)C(F)(F)C(F)(F)F,68%,–,Heart weight (Mus musculus [1]): 41 mg 10g-1; Body weight (Mus musculus [3]): 31.4 g; Liver weight (Mus musculus [4]): 0.787 g 10g-1; Body weight (Mus musculus [5]): 30.3 g
COC(=O)NCC(F)(F)C(F)(F)C(F)(F)C(F)(F)C(F)(F)C(F)(F)C(F)(F)F,–,57%,–
FC(F)(F)C(F)(F)C(F)(F)CNc1ccc(Cc2nn[nH]n2)cc1,–,99%,–
O=C(NCCc1nnn[nH]1)C(F)(F)C(F)(F)C(F)(F)C(F)(F)C(F)(F)C(F)(F)C(F)(F)C(F)(F)F,65%,–,–
CCCCCCC(F)(F)C(=O)Nc1ccc(Cc2nn[nH]n2)cc1,–,80%,Heart weight (Mus musculus [1]): 43 mg 10g-1; Body weight (Mus musculus [3]): 31.7 g; Liver weight (Mus musculus [4]): 0.671 g 10g-1; Body weight (Mus musculus [5]): 30.4 g
O=C(NCCCCCc1nnn[nH]1)C(F)(F)F,95%,–,–
NC(=O)C(F)(F)C(F)(F)C(F)(F)C(F)(F)C(F)(F)C(F)(F)C(F)(F)F,65%,–,–
O=C(Nc1ccc(Cc2nnn[nH]2)cc1)C(F)(F)C(F)(F)C(F)(F)C(F)(F)C(F)(F)C(F)(F)C(F)(F)C(F)(F)C(F)(F)F,71%,–,–
O=C(Nc1ccccc1Cc1nn[nH]n1)C(F)(F)C(F)(F)C(F)(F)F,91%,–,–
O=C(Nc1ccc(-c2nn[nH]n2)cc1)C(F)(F)C(F)(F)C(F)(F)F,–,75%,–
O=C(NCC(F)(F)C(F)(F)C(F)(F)F)c1cccc(Cc2nn[nH]n2)c1,93%,–,–
O=C(N(Cc1ccccc1)c1ccc(Cc2nn[nH]n2)cc1)C(F)(F)C(F)(F)C(F)(F)C(F)(F)C(F)(F)C(F)(F)C(F)(F)C(F)(F)F,55%,–,Heart weight (Mus musculus [1]): 39 mg 10g-1; Body weight (Mus musculus [3]): 31.3 g; Liver weight (Mus musculus [4]): 1.11 g 10g-1; Body weight (Mus musculus [5]): 29.8 g
O=C(Nc1ccc(CCCc2nn[nH]n2)cc1)C(F)(F)C(F)(F)C(F)(F)C(F)(F)C(F)(F)C(F)(F)C(F)(F)F,63%,–,–
O=C(Nc1ccncc1)C(F)(F)C(F)(F)C(F)(F)C(F)(F)C(F)(F)C(F)(F)C(F)(F)F,66%,–,Heart weight (Mus musculus [1]): 39 mg 10g-1; Body weight (Mus musculus [3]): 32.4 g; Liver weight (Mus musculus [4]): 1.08 g 10g-1; Body weight (Mus musculus [5]): 30.7 g
O=C(N(Cc1ccccc1)c1cccc(Cc2nn[nH]n2)c1)C(F)(F)C(F)(F)C(F)(F)F,78%,–,–
O=C(Nc1ccc(Cc2nnn[nH]2)cc1)C(F)(F)F,104%,–,–
O=C(O)C(F)(F)C(F)(F)C(F)(F)C(F)(F)C(F)(F)C(F)(F)C(F)(F)C(F)(F)F,–,124%,–
CC1(COc2ccc(CC3SC(=O)NC3=O)cc2)CCCCC1 (centres undefined) [CIGLITAZONE],70%,–,–
CCNS(=O)(=O)C(F)(F)C(F)(F)C(F)(F)C(F)(F)C(F)(F)C(F)(F)C(F)(F)C(F)(F)F [SULFLURAMID],90%,–,–
